Data as given in ChEMBL document CHEMBL2429796, “Discovery and synthesis of novel benzofurazan derivatives as inhibitors of influenza A virus” (Bioorg Med Chem Lett, 2013).
pIC50: −log10 of the molar value. The source made the active and inactive calls. The rule behind the calls is not given here.

Assays:
HEK-293T = assay: Inhibition of influenza A virus HA-tagged polymerase acidic protien transfected in HEK293T cells after 24 hrs by ELISA; assay type: cell-based
MDCK = assay: Cytotoxicity against MDCK cells; assay type: cell-based, Canis lupus familiaris; conditions: dog
Influenza A virus = assay: Antiviral activity against Influenza A virus A/WSN/33(H1N1) infected in MDCK cells after 48 hrs by plaque reduction assay; assay type: functional, organism-based, A/WSN/1933(H1N1); conditions: for pIC50: Influenza A virus, A/WSN/1933(H1N1), MDCK, 48 h, read-out: IC50; for IC50: mdck
Summary of the method: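 Plaque-reduction assay in MDCK cells infected with influenza A/WSN/33 (H1N1). IC50 was determined only for compounds positive in an ELISA prescreen for binding to the polymerase PA subunit.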

O=[N+]([O-])c1ccc(Nc2ccccc2S)c2nonc12
inhibition (HEK-293T): Active
Cytotoxic concentration (MDCK): > 80 µM
pIC50 (Influenza A virus): 4.70

O=[N+]([O-])c1ccc(OCc2ccccc2)c2nonc12
inhibition (HEK-293T): Active
IC50 (Influenza A virus): Not Active

COc1ccc(CSc2ccc(Cl)c3nonc23)cc1
inhibition (HEK-293T): Active
IC50 (Influenza A virus): Not Active

O=[N+]([O-])c1ccc(Sc2ccc(Cl)cc2)c2nonc12
inhibition (HEK-293T): Active
Cytotoxic concentration (MDCK): 40 µM
pIC50 (Influenza A virus): 5.00

Nc1cccc(Sc2ccc([N+](=O)[O-])c3nonc23)c1
inhibition (HEK-293T): Active
Cytotoxic concentration (MDCK): 40 µM
pIC50 (Influenza A virus): 5.00

O=[N+]([O-])c1ccc(Oc2ccc(CCO)cc2)c2nonc12
inhibition (HEK-293T): Active
Cytotoxic concentration (MDCK): 20 µM
pIC50 (Influenza A virus): 5.00

O=[N+]([O-])c1ccc(Oc2cccc(Br)c2)c2nonc12
inhibition (HEK-293T): Active
Cytotoxic concentration (MDCK): > 40 µM
pIC50 (Influenza A virus): 4.70

CNc1ccc(SCc2ccc(OC)cc2)c2nonc12
inhibition (HEK-293T): Active
IC50 (Influenza A virus): Not Active

COc1ccc(CSc2ccc(NCc3ccccc3)c3nonc23)cc1
inhibition (HEK-293T): Active
IC50 (Influenza A virus): Not Active

O=[N+]([O-])c1ccc(SCc2ccc(F)cc2)c2nonc12
inhibition (HEK-293T): Active
Cytotoxic concentration (MDCK): 20 µM
IC50 (Influenza A virus): Not Active

O=[N+]([O-])c1cccc(CSc2ccc([N+](=O)[O-])c3nonc23)c1
inhibition (HEK-293T): Active
Cytotoxic concentration (MDCK): 20 µM
pIC50 (Influenza A virus): 6.00

O=[N+]([O-])c1ccc(Sc2ccc([N+](=O)[O-])c3nonc23)cc1
inhibition (HEK-293T): Active
Cytotoxic concentration (MDCK): 40 µM
pIC50 (Influenza A virus): 5.00

O=[N+]([O-])c1ccc(SCc2ccc(Br)cc2)c2nonc12
inhibition (HEK-293T): Active
Cytotoxic concentration (MDCK): > 10 µM
pIC50 (Influenza A virus): ≤ 5.30

O=Cc1ccc(Oc2ccc([N+](=O)[O-])c3nonc23)cc1
inhibition (HEK-293T): Active
Cytotoxic concentration (MDCK): > 40 µM
pIC50 (Influenza A virus): 4.70

COc1ccc(Oc2ccc([N+](=O)[O-])c3nonc23)cc1
inhibition (HEK-293T): Active
Cytotoxic concentration (MDCK): 60 µM
pIC50 (Influenza A virus): 4.52

O=[N+]([O-])c1ccc(Sc2ccc(F)cc2)c2nonc12
inhibition (HEK-293T): Active
Cytotoxic concentration (MDCK): 40 µM
pIC50 (Influenza A virus): 5.30

O=[N+]([O-])c1ccc(SCc2ccc(Cl)cc2)c2nonc12
inhibition (HEK-293T): Active
IC50 (Influenza A virus): Not Active

O=[N+]([O-])c1ccc(Sc2ccccc2)c2nonc12
inhibition (HEK-293T): Active
Activity (MDCK): 20 µM
IC50 (Influenza A virus): Not Active

O=[N+]([O-])c1ccc(Nc2ccccc2O)c2nonc12
inhibition (HEK-293T): Active
IC50 (Influenza A virus): Not Active

O=[N+]([O-])c1ccc(Nc2ccc(O)cc2)c2nonc12
inhibition (HEK-293T): Active
IC50 (Influenza A virus): Not Active

O=[N+]([O-])c1ccc(Sc2ccc(Br)cc2)c2nonc12
inhibition (HEK-293T): Active
Cytotoxic concentration (MDCK): 40 µM
pIC50 (Influenza A virus): 5.00

COc1ccc(Sc2ccc([N+](=O)[O-])c3nonc23)cc1
inhibition (HEK-293T): Active
Cytotoxic concentration (MDCK): 40 µM
IC50 (Influenza A virus): Not Active

O=[N+]([O-])c1ccc(SCc2ccccc2)c2nonc12
inhibition (HEK-293T): Active
Activity (MDCK): 20 µM
IC50 (Influenza A virus): Not Active

N#Cc1ccc(Oc2ccc([N+](=O)[O-])c3nonc23)cc1
inhibition (HEK-293T): Active
IC50 (Influenza A virus): Not Active

COc1cccc(Oc2ccc([N+](=O)[O-])c3nonc23)c1
inhibition (HEK-293T): Active
IC50 (Influenza A virus): Not Active

O=[N+]([O-])c1ccc(Sc2ccccc2Br)c2nonc12
inhibition (HEK-293T): Active
Cytotoxic concentration (MDCK): 40 µM
pIC50 (Influenza A virus): < 5.00
